Assay results taken from paper PMC4291883 (Asian Journal of Andrology, 2014).
“Also recorded” adds a separate entry of the source. Residues, ends and D or L forms follow the SMILES beside them.

Legend:
[1] = system: intracavernous pressure in anesthetized rats; experiment: Monitoring of intracavernous pressure; format: in vivo, male Wistar rats; settings: for ICP effect compared with U-II and/or P5U (in words): comparison between the peptides; for effect on ICP / penile erection (in words): lowest dose
Method in brief: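 Male Wistar rats (200–250 g) under i.p. urethane (1 g kg−1); carotid catheter records systemic pressure; 26-gauge needle through right crus into the cavernosal space records ICP; injections via the other crus. Test compound given at 0.03, 0.1, 0.3 and 1 nmol in 50 μl saline, next dose ≥5 min after return to baseline; ACh 5 nmol ends each run. Read-outs are ΔICP (mmHg) and AUC (mmHg × s); mean ± s.e.m., 5–7 experiments; ANOVA with Bonferroni post-test.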

[2] = system: human corpus cavernosum strips; settings: cited from earlier work
[3] = system: vascular smooth muscle; settings: cited from earlier work
[4] = system: intracavernous pressure in rats; settings: intracavernous administration in rats; cited from earlier work
[5] = target: T1, rat thoracic aorta (Rattus norvegicus, UniProt P49684); settings: comparison of U-II, P5U and UPG84
T1 sequence (P49684 1-386): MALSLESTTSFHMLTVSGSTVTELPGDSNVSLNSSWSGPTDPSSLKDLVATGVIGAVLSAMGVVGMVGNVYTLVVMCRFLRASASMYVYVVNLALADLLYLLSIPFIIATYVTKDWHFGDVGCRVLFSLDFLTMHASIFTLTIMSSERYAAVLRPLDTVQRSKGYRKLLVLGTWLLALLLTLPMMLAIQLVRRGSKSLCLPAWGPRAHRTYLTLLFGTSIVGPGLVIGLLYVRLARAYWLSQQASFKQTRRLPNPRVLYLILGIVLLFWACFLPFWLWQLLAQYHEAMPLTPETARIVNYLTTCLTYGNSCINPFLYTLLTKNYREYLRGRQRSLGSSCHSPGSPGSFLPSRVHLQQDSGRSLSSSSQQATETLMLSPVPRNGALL
Method in brief: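 Thoracic aorta from male Wistar rats (200–250 g) killed under anaesthesia was cut helically into two parallel strips and the endothelium rubbed off. Strips were held in bicarbonate salt solution at 37°C gassed with 95% O2/5% CO2, 5 mN load, isotonic recording. After 60 min equilibration they were checked with noradrenaline 1 μmol l−1 and re-equilibrated 60 min. Cumulative concentration-response curves were fitted by sigmoidal regression; EC50 expressed as pD2 (−log EC50).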

Compound	ICP effect (in words) ([1]; 0.1 nmol intracavernous)	relaxation of human corpus cavernosum (in words) [2]	vasoconstrictor potency (in words) [3]	ICP increase (in words) [4]	agonist activity / potency (in words) [5]	increase in ICP, area under the curve ([1]; 0.1 nmol intracavernous, 50 μl saline, urethane anesthesia, mean ± s.e.m., n = 7)	ICP effect compared with U-II 0.3 nmol (in words) ([1]; 0.1 nmol intracavernous, compared with U-II at 0.3 nmol per rat)	ICP effect compared with U-II and/or P5U (in words) ([1]; 0.03–1 nmol intracavernous)	delta of increase in ICP (in words) ([1]; 0.03–1 nmol intracavernous, delta in mmHg)	effect on ICP (in words) ([1]; doses of 0.1, 0.3 and 1 nmol intracavernous)	effect on ICP / penile erection (in words) ([1]; 0.03 nmol intracavernous)	ICP effect compared with P5U 1 nmol (in words) ([1]; 0.03 nmol intracavernous, compared with P5U at 1 nmol)	ICP effect compared with highest dose of U-II, 1 nmol (in words) ([1]; 0.03 nmol intracavernous, compared with U-II at 1 nmol)
CC(C)[C@H](NC(=O)[C@@H]1CSSC[C@H](NC(=O)[C@H](CC(=O)O)NC(=O)[C@@H]2CCCN2C(=O)[C@@H](NC(=O)[C@@H](N)CCC(=O)O)[C@@H](C)O)C(=O)N[C@@H](Cc2ccccc2)C(=O)N[C@@H](Cc2c[nH]c3ccccc23)C(=O)N[C@@H](CCCCN)C(=O)N[C@@H](Cc2ccc(O)cc2)C(=O)N1)C(=O)O [U-II, H-Glu-Thr-Pro-Asp-c[Cys-Phe-Trp-Lys-Tyr-Cys]-Val-OH]	already detectable	relaxes human corpus cavernosum strips in endothelium-and NO-dependent manner	most potent vasoconstrictor compound identified	dose-dependent increase in intracavernous pressure (ICP)									
CC(C)[C@H](NC(=O)[C@@H]1CSSC(C)(C)[C@H](NC(=O)[C@@H](N)CC(=O)O)C(=O)N[C@@H](Cc2ccccc2)C(=O)N[C@@H](Cc2c[nH]c3ccccc23)C(=O)N[C@@H](CCCCN)C(=O)N[C@@H](Cc2ccc(O)cc2)C(=O)N1)C(=O)O [P5U, H-Asp-c[Pen-Phe-Trp-Lys-Tyr-Cys]-Val-OH] (HELM PEPTIDE1{D.[Pen].F.W.K.Y.C.V}$PEPTIDE1,PEPTIDE1,2:R3-7:R3$$$V2.0)					higher activity (pD2) when compared to the endogenous ligand U-II	73.95 ± 7.312 mmHg × s	comparable to the effect elicited by U-II at a dose of 0.3 nmol; also recorded: not statistically different from the effect elicited by U-II at a dose of 0.3 nmol per rat	elicited a significant increase in ICP as compared to U-II	displays the same profile of the area under the curve	significantly raises ICP	did not affect the ICP		
CC(C)[C@H](NC(=O)[C@@H]1CSSC(C)(C)[C@H](NC(=O)[C@@H](N)CC(=O)O)C(=O)N[C@@H](Cc2ccccc2)C(=O)N[C@H](Cc2c[nH]c3ccccc23)C(=O)N[C@@H](CCCN)C(=O)N[C@@H](Cc2ccc(N)cc2)C(=O)N1)C(=O)O [UPG84, H-Asp-c[Pen-Phe-DTrp-Orn-(pNH2) Phe-Cys]-Val-OH] (HELM PEPTIDE1{D.[Pen].F.[dW].[Orn].[Nc1ccc(C[C@H](N[*:1])C(=O)[*:2])cc1].C.V}$PEPTIDE1,PEPTIDE1,2:R3-7:R3$$$V2.0)					showed the highest activity compared with the endogenous ligand, U-II, or P5U; also recorded: more potent than U-II or P5U			caused a significant increase in ICP compared to the endogenous ligand, U-II, and to P5U; also recorded: even more effective than P5U			induced a prominent penile erection in rat; also recorded: elicited a marked increase in ICP, expressed as area, compared with vehicle	comparable to the penile erection induced by P5U at the dose of 1 nmol	showed an effect similar to the highest dose of U-II (1 nmol); also recorded: comparable profile to that elicited by the highest dose of U-II (1 nmol); also recorded: comparable to the highest tested dose of U-II (1 nmol)
